# Assays:
# Rattus norvegicus [1] = species on record: Rattus norvegicus; experiment: Antiinflammatory activity against adjuvant induced arthritis in male charles river rats; assay type: functional
# Rattus norvegicus [2] = experiment: Safety assessment in adjuvant induced arthritis rat model (AA),po; assay type: functional
# [3] = Gastrointestinal safety of a compound relative to indomethacin and piroxicam; assay type: ADME
# How it was run: (§1)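 Male Sprague-Dawley rats (~165 g) received a single oral dose of drug or vehicle. Stomach and small intestine were examined for mucosal lesions under a 10× dissecting microscope in coded, randomized order. Any single lesion counted as positive. TD50 was calculated by the moving-average method.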
# [4] = Maximum blood level reached after an oral dose of 14.7 uM/kg intravenous route; assay type: ADME, organism-based; details: in vivo
# [5] = Volume of distribution at dose of 14.7 uM/kg intravenous route; assay type: ADME, organism-based; details: in vivo
# [6] = TD50/ED50 value of the compound; assay type: functional
# How it was run: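 Ratio of the GI lesion TD50 to the established adjuvant arthritis paw ED50, both measured orally in rats.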
# [7] = Elimination half life at dose of 14.7 uM/kg oral route; assay type: ADME, organism-based; details: in vivo
# [8] = Maximum blood level reached after an oral dose 14.7 uM/kg oral route; assay type: ADME, organism-based; set-up: dose 14.7 uM/kg, route oral; details: in vivo
# [9] = Elimination half life at dose of 14.7 uM/kg intravenous route; assay type: ADME, organism-based; details: in vivo
# [10] = Maximum blood level reached after an iv dose of 12.2 uM/kg; assay type: ADME, organism-based; set-up: dose 12.2 uM/kg, route intravenous; details: in vivo
# [11] = Elimination half life at dose of 12.2 uM/kg, iv; assay type: ADME, organism-based; details: in vivo
# [12] = Volume of distribution at dose of 12.2 uM/kg, iv; assay type: ADME, organism-based; details: in vivo
# [13] = Elimination half life at dose of 12.2uM/kg, po; details: in vivo
# [14] = Maximum blood level reached after an dose of 10.6 uM/kg intravenously; assay type: ADME, organism-based; set-up: dose 10.6 uM/kg, route intravenous; details: in vivo, iv
# [15] = Volume of distribution at dose of 10.6 uM/kg intravenously; assay type: ADME, organism-based; details: in vivo, iv
# [16] = Elimination half life at dose of 10.6 uM/kg orally; assay type: ADME, organism-based; details: in vivo, po
# [17] = Elimination half life at dose of 10.6 uM/kg intravenously; assay type: ADME, organism-based; details: in vivo, iv
# [18] = Maximum blood level reached at dose of 10.6 uM/kg orally; assay type: ADME, organism-based; set-up: dose 10.6 uM/kg, route oral; details: in vivo, po
# [19] = Cmax value at a dose of 7.1 uM/kg, iv; assay type: ADME, organism-based; set-up: dose 7.1 uM/kg, route intravenous; details: in vivo
# [20] = Volume of distribution at a dose of 7.1 uM/kg, iv; assay type: ADME, organism-based; details: in vivo
# [21] = Maximum blood level reached after an oral dose of 5.0 mg/kg; assay type: ADME, organism-based; set-up: dose 5 mg/kg, route oral; details: in vivo
# [22] = Elimination half life at a dose of 14.3 uM/kg, po; assay type: ADME, organism-based; details: in vivo
# [23] = Elimination half life at a dose of 7.1 uM/kg, iv; assay type: ADME, organism-based; details: in vivo
# [24] = Bioavailability at a dose of 7.1 uM/kg, iv; assay type: ADME, organism-based; details: eutheria, in vivo
# [25] = Ratio (12-day no effect/AA ED50) of the compound; assay type: functional
# How it was run: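 Maximum no-effect dose from the 12-day study divided by the adjuvant arthritis ED50. […] Read-outs were mortality, pharmacologic or toxic signs, body and organ weights and gross necropsy.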
# [26] = Gastrointestinal safety of a compound relative to indomethacin and piroxicam in rats; assay type: ADME, organism-based; details: rat, in vivo; how it was run: as §1
# Rattus norvegicus [27] = experiment: (§2) Safety assessment in car paw assay, po; assay type: functional
# Mus musculus [28] = species on record: Mus musculus; experiment: Effective dose of compound against analgesia was determined by phenylquinone writhing assay
# Rattus norvegicus [29] = species on record: Rattus norvegicus; experiment: Activity in the nonestablished adjuvant-induced arthritis model; assay type: functional
# Rattus norvegicus [30] = species on record: Rattus norvegicus; experiment: Compound was evaluated for 12 day tolerance in long evans rats; assay type: functional
# Rattus norvegicus [31] = experiment: Safety assessment in adjuvant induced arthritis rat model (AA),day 18,po; assay type: functional; details: 432 h
# Rattus norvegicus [32] = species on record: Rattus norvegicus; experiment: Maximum tolerated dose for 12 days in long evans rats; assay type: functional
# Rattus norvegicus [33] = species on record: Rattus norvegicus; experiment: Effective dose required for prevention of nonestablished adjuvant arthritis model wih an oral paw 18-day; assay type: functional; details: 432 h
# Mus musculus [34] = species on record: Mus musculus; experiment: Activity in the mouse oral contact sensitivity model; assay type: functional
# [35] = as §2; assay type: toxicity
# [36] = biological target: T1, Polyunsaturated fatty acid 5-lipoxygenase (Rattus norvegicus, UniProt P12527); experiment: Inhibitory activity against rat basophilic leukemia 5-lipoxygenase
# T1 sequence (P12527 whole entry): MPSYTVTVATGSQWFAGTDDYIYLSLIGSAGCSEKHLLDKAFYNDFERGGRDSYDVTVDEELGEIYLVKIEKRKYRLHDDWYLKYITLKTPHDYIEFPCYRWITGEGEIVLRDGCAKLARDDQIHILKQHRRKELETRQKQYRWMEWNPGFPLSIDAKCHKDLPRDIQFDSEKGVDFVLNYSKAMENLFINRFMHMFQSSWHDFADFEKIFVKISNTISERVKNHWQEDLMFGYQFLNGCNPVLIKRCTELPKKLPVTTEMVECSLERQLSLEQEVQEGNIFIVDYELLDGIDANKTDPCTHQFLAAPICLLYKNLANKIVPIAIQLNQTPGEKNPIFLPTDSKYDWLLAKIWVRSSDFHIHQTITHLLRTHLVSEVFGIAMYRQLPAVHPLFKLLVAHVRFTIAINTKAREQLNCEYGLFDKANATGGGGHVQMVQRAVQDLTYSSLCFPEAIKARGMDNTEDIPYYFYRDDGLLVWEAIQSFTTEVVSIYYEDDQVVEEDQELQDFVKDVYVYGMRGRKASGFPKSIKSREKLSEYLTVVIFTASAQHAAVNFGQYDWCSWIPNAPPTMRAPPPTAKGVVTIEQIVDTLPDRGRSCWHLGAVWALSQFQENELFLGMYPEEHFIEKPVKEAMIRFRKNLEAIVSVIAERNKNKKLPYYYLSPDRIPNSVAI
# [37] = Elimination half life at a dose of 12.7 uM/kg, po; assay type: ADME, organism-based; details: in vivo
# [38] = Elimination half life at a dose of 6.3 uM/kg iv; assay type: ADME, organism-based; details: in vivo
# [39] = Cmax value at a dose of 12.7 uM/kg, po; assay type: ADME, organism-based; set-up: dose 12.7 uM/kg, route oral; details: in vivo
# [40] = Cmax value at a dose of 6.3 uM/kg, iv; assay type: ADME, organism-based; set-up: dose 6.3 uM/kg, route intravenous; details: in vivo
# [41] = Volume of distribution at a dose of 6.3 uM/kg, iv; assay type: ADME, organism-based; details: in vivo
smiles,measurement,setting,value
CS(=O)(=O)c1ccc(-c2[nH]c(Cl)c(Br)c2-c2ccc(F)cc2)cc1,ED50,Rattus norvegicus [1],3.4 mg/kg
CS(=O)(=O)c1ccc(-c2[nH]c(I)c(I)c2-c2ccc(F)cc2)cc1,ED50,Rattus norvegicus [1],41.3 mg/kg
CS(=O)(=O)c1ccc(-c2[nH]c(F)cc2-c2ccc(F)cc2)cc1,ED50,Rattus norvegicus [1],0.31 mg/kg
CCCCC1C(=O)N(c2ccccc2)N(c2ccccc2)C1=O [PHENYLBUTAZONE],ED50,Rattus norvegicus [1],10 mg/kg
CS(=O)(=O)c1ccc(-c2[nH]ccc2-c2ccc(F)cc2)cc1,ED50,Rattus norvegicus [1],> 100 mg/kg
CC(C)Cc1ccc(C(C)C(=O)O)cc1 (stereo unspecified) [IBUPROFEN],ED50,Rattus norvegicus [1],100 mg/kg
CCOC(=O)CCCCn1c(Cl)cc(-c2ccc(F)cc2)c1-c1ccc(S(C)(=O)=O)cc1,ED50,Rattus norvegicus [1],> 100 mg/kg
CS(=O)(=O)c1ccc(-c2[nH]c(Br)c(Cl)c2-c2ccc(F)cc2)cc1,ED50,Rattus norvegicus [1],4.28 mg/kg
CS(=O)(=O)c1ccc(-c2[nH]c(Cl)c(Cl)c2-c2ccc(F)cc2)cc1,ED50,Rattus norvegicus [1],1.5 mg/kg
Cn1c(SC#N)cc(-c2ccc(F)cc2)c1-c1ccc(S(C)(=O)=O)cc1,ED50,Rattus norvegicus [1],> 27 mg/kg
Cc1ccc(S(=O)(=O)n2c(Br)cc(-c3ccc(F)cc3)c2-c2ccc(S(C)(=O)=O)cc2)cc1,ED50,Rattus norvegicus [1],> 9 mg/kg
CS(=O)(=O)c1ccc(-c2[nH]c(C#N)cc2-c2ccc(F)cc2)cc1,ED50,Rattus norvegicus [2]; read-out: ED50,3.82 µmol/kg
same,ED50,Rattus norvegicus [1],1.3 mg/kg
same,TD50,[3],> 381 µmol/kg
same,Cmax,[4],4.1 uM l-1
same,Vd,[5],5.7 L/kg
same,TD50/ED50,[6],> 100
same,half-life,[7],17.3 h
same,Cmax,[8],2.9 uM l-1
same,half-life,[9],13.7 h
CS(=O)(=O)c1ccc(-c2[nH]c(I)cc2-c2ccc(F)cc2)cc1,ED50,Rattus norvegicus [1],22 mg/kg
Cn1c(Br)cc(-c2ccc(F)cc2)c1-c1ccc(S(C)(=O)=O)cc1,Cmax,[10],2.9 uM l-1
same,ED50,Rattus norvegicus [2]; read-out: ED50,3.43 µmol/kg
same,half-life,[11],13.7 h
same,ED50,Rattus norvegicus [1],1.7 mg/kg
same,TD50,[3],> 416 µmol/kg
same,Vd,[12],10 L/kg
same,TD50/ED50,[6],> 100
same,half-life,[13],4.3 h
CS(=O)(=O)c1ccc(-c2[nH]c(Br)c(Br)c2-c2ccc(F)cc2)cc1,Cmax,[14],2.8 uM l-1
same,ED50,Rattus norvegicus [2]; read-out: ED50,4.1 µmol/kg
same,ED50,Rattus norvegicus [1],1.94 mg/kg
same,TD50,[3],> 211 µmol/kg
same,Vd,[15],4.3 L/kg
same,half-life,[16],47.5 h
same,half-life,[17],29.3 h
same,Cmax,[18],1.5 uM l-1
same,TD50/ED50,[6],> 113
CC(=O)n1c(Br)cc(-c2ccc(F)cc2)c1-c1ccc(S(C)(=O)=O)cc1,ED50,Rattus norvegicus [1],36.2 mg/kg
COc1ccc2c(c1)c(CC(=O)O)c(C)n2C(=O)c1ccc(Cl)cc1 [INDOMETHACIN],ED50,Rattus norvegicus [1],0.3 mg/kg
CS(=O)(=O)c1ccc(-c2[nH]c(F)c(F)c2-c2ccc(F)cc2)cc1,ED50,Rattus norvegicus [1],0.31 mg/kg
CC(C)(C)OC(=O)n1c(Br)cc(-c2ccc(F)cc2)c1-c1ccc(S(C)(=O)=O)cc1,ED50,Rattus norvegicus [1],31 mg/kg
CS(=O)(=O)c1ccc(-c2[nH]c(C(=O)C(F)(F)F)cc2-c2ccc(F)cc2)cc1,ED50,Rattus norvegicus [1],19.4 mg/kg
CS(=O)(=O)c1ccc(-c2[nH]c(S(C)(=O)=O)cc2-c2ccc(F)cc2)cc1,ED50,Rattus norvegicus [1],36.6 mg/kg
Cn1c(Cl)c(Cl)c(-c2ccc(F)cc2)c1-c1ccc(S(C)(=O)=O)cc1,ED50,Rattus norvegicus [1],5 mg/kg
Cn1c(Br)c(Br)c(-c2ccc(F)cc2)c1-c1ccc(S(C)(=O)=O)cc1,ED50,Rattus norvegicus [1],4.16 mg/kg
CS(=O)(=O)c1ccc(-c2[nH]c(Cl)cc2-c2ccc(F)cc2)cc1,Cmax,[19],1.4 uM l-1
same,Vd,[20],9 L/kg
same,ED30,Rattus norvegicus [2],1.43 µM/kg
same,Cmax,[21],2.3 uM l-1
same,half-life,[22],5.8 h
same,ED50,Rattus norvegicus [1],0.5 mg/kg
same,TD50,[3],100 µmol/kg
same,half-life,[23],6.1 h
same,F,[24],1
same,TD50/ED50,[6],70
CS(=O)(=O)c1ccc(-c2[nH]c([N+](=O)[O-])cc2-c2ccc(F)cc2)cc1,ED50,Rattus norvegicus [1],9 mg/kg
CS(=O)(=O)c1ccc(-c2[nH]c(S(=O)(=O)O)cc2-c2ccc(F)cc2)cc1.c1ccncc1,ED50,Rattus norvegicus [1],12.7 mg/kg
CSc1cc(-c2ccc(F)cc2)c(-c2ccc(S(C)(=O)=O)cc2)[nH]1,Ratio,[25],> 30
same,ED50,Rattus norvegicus [2],4.98 µM/kg
same,TD50,[26],> 414 µmol/kg
same,ED30,Rattus norvegicus [27],>276 µM/kg
same,ED50,Rattus norvegicus [1],1.8 mg/kg
same,ED50,Mus musculus [28],46.3 mg/kg
same,ED50,Rattus norvegicus [29],25 mg/kg
same,no-effect dose,Rattus norvegicus [30],>99 µM/kg
same,TD50/ED50,[6],> 83
same,ED50,Rattus norvegicus [31],69.2 µM/kg
same,Max tolerated dose,Rattus norvegicus [32],>199 µM/kg
CS(=O)(=O)c1ccc(-c2[nH]c(SC#N)cc2-c2ccc(F)cc2)cc1,ED50,Rattus norvegicus [2]; read-out: ED50,10.5 µmol/kg
same,ED50,Rattus norvegicus [33],7 mg/kg
same,ED50,Rattus norvegicus [1],3.9 mg/kg
same,TD50,[3],> 335 µmol/kg
same,ED35,Mus musculus [34],8 mg/kg
same,no-effect dose,Rattus norvegicus [30],>418 µM/kg
same,ED30,[35],268.5 µM/kg
same,IC50,[36],80 nM
same,ED50,Rattus norvegicus [31]; read-out: ED50,18.8 µmol/kg
same,Max tolerated dose,Rattus norvegicus [32],>418 µM/kg
CS(=O)(=O)c1ccc(-c2[nH]c(Br)cc2-c2ccc(F)cc2)cc1,half-life,[37],9.9 h
same,Ratio,[25],> 43
same,ED50,Rattus norvegicus [2]; read-out: ED50,2.55 µmol/kg
same,ED50,Rattus norvegicus [1],1.05 mg/kg
same,TD50,[3],95.9 µmol/kg
same,half-life,[38],10.2 h
same,Cmax,[39],3 uM l-1
same,no-effect dose,Rattus norvegicus [30],>46 µM/kg
same,Cmax,[40],2 uM l-1
same,TD50/ED50,[6],36
same,ED50,Rattus norvegicus [31]; read-out: ED50,22.7 µmol/kg
same,Vd,[41],3.5 L/kg

# From ChEMBL document CHEMBL1127690, “Antiinflammatory 4,5-diarylpyrroles: synthesis and QSAR” (J Med Chem, 1994)
